Data as given in ChEMBL document CHEMBL5335796, “Novel Psilocin Prodrugs with Altered Pharmacological Properties as Candidate Therapies for Treatment-Resistant Anxiety Disorders” (J Med Chem, 2024).
Activity calls are given as the source filed them. No cut-off for these calls is given here.

Legend:
[1] = Drug metabolism in C57BL/6 mouse assessed as psilocin formation at 10 mg/kg, po measured after 8 hrs by LC-MS analysis; format: ADME, organism-based; conditions: in vivo
[2] = Drug metabolism in human intestine microsomes assessed as psilocin formation at 2.5 uM after 120 mins by LC-MS analysis; format: ADME, Microsome; conditions: 2 h
Outline: (§1)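 2.5 μM compound in 50 mM potassium phosphate pH 7.4 with 3 mM MgCl2, 1 mM EDTA and an NADPH regenerating system. Incubated at 37 °C with human liver or intestinal S9 or microsomes (400 μg/mL protein) or 10% human AB serum. Acetonitrile quench, then LC-MS; psilocin concentration read at 120 min.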

[3] = Drug metabolism in po dosed C57BL/6 mouse assessed as psilocin formation measured upto 24 hrs by LC-MS analysis; format: ADME, organism-based; conditions: in vivo, dose 1-10 mg/kg
[4] = Metabolic stability in human intestine microsomes assessed as half life at 2.5 uM measured upto 120 mins in presence of NADPH by LC-MS analysis; format: ADME, Microsome; conditions: 2 h
Outline: (§2)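 2.5 μM compound at 37 °C in 50 mM potassium phosphate pH 7.4 with 3 mM MgCl2, 1 mM EDTA and an NADPH regenerating system. […] Sampled at 0–120 min in 20-min steps, acetonitrile quench, LC-MS of parent. T1/2 from one-phase exponential decay fit.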

[5] = Drug metabolism in human intestine S9 fraction assessed as psilocin formation at 2.5 uM after 120 mins by LC-MS analysis; format: ADME, subcellular; conditions: s9, 2 h; outline: as §1
[6] = Drug metabolism in human serum assessed as psilocin formation at 2.5 uM after 120 mins by LC-MS analysis; format: ADME, cell-free; conditions: 2 h; outline: as §1
[7] = Drug metabolism in human liver microsomes assessed as psilocin formation at 2.5 uM after 120 mins by LC-MS analysis; format: ADME, Microsome; conditions: 2 h; outline: as §1
Mus musculus [8] = test: Psychedelic activity in mouse assessed as head-twitch response at 1 mg/kg, po measured after 15 to 30 mins; format: functional, organism-based; conditions: time 15-30 min
Outline: (§3)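 C57BL/6 mice, singly housed for 2 days, with 30-min predose chamber acclimation. Single oral 1 mg/kg dose from 100 mM DMSO stock diluted in 0.9% saline; vehicle 1% DMSO in saline. Video-recorded after dosing; head twitches scored blind per 15-min interval (reference time course) or for the 15–30 min window. n = 2–4; one-way ANOVA.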

[9] = Metabolic stability in human liver S9 fraction assessed as half life at 2.5 uM measured upto 120 mins in presence of NADPH by LC-MS analysis; format: ADME, subcellular; conditions: for t1/2: s9, 2 h, 2.5 µM; outline: as §2
[10] = Metabolic stability in human serum assessed as half life at 2.5 uM measured upto 120 mins in presence of NADPH by LC-MS analysis; format: ADME, cell-free; conditions: 2 h; outline: as §2
[11] = Metabolic stability in human intestine S9 fraction assessed as half life at 2.5 uM measured upto 120 mins in presence of NADPH by LC-MS analysis; format: ADME, subcellular; conditions: s9, 2 h; outline: as §2
[12] = Drug metabolism in human liver S9 fraction assessed as psilocin formation at 2.5 uM after 120 mins by LC-MS analysis; format: ADME, subcellular; conditions: s9, 2 h; outline: as §1
[13] = Metabolic stability in human liver microsomes assessed as half life at 2.5 uM measured upto 120 mins in presence of NADPH by LC-MS analysis; format: ADME, Microsome; conditions: for t1/2: microsomes, 2 h, 2.5 µM; outline: as §2
[14] = Drug metabolism in C57BL/6 mouse assessed as psilocin formation at 1 mg/kg, iv measured upto 24 hrs by LC-MS analysis; format: ADME, organism-based; conditions: in vivo
Mus musculus [15] = test: Anxiolytic activity in non-stressed mouse assessed as reduction in marble-burying behavior by measuring decrease in number of buried marbles at 10 mg/kg, po measured upto 7 days; format: functional, organism-based; conditions: time <= 7.0 day
Mus musculus [16] = test: Anxiolytic activity in non-stressed mouse assessed as reduction in marble-burying behavior by measuring decrease in number of buried marbles at 10 mg/kg, po measured after 1 day; format: functional, organism-based
[17] = Drug metabolism in C57BL/6 mouse assessed as psilocin formation at 10 mg/kg, po measured at 24 hrs by LC-MS analysis; format: ADME, organism-based; conditions: in vivo
Mus musculus [18] = test: Anxiolytic activity in mouse assessed as reduction in MCSP induced marble-burying behavior by measuring decrease in number of buried marbles at 1 mg/kg, po measured upto 7 days; format: functional, organism-based; conditions: time <= 7.0 day
Outline: (§4)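 Mixed-sex C57BL/6 mice, singly housed. Stress group: 7-day mild chronic stress paradigm with corticosterone 25 μg/mL in 1% ethanol drinking water plus daily 30-min restraint over the last 5 days; controls unstressed. Single oral dose in saline with 1% DMSO at 2.5 μL/g, given 24 h after stress. 10 marbles on 5 cm bedding; % buried over 20 min on days 1 and 7. Ordinary one-way ANOVA; n = 6–11.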

[19] = Drug metabolism in C57BL/6 mouse assessed as psilocin AUC(0 to last) at 3 mg/kg, po measured upto 24 hrs by LC-MS analysis; format: ADME, organism-based; set-up: time < 24 hrs, dose 3 mg/kg, route po; conditions: in vivo
[20] = Drug metabolism in C57BL/6 mouse assessed as psilocin Cmax at 3 mg/kg, po measured upto 24 hrs by LC-MS analysis; format: ADME, organism-based; set-up: dose 3 mg/kg, time < 24 hrs, route po; conditions: in vivo
[21] = Drug metabolism in C57BL/6 mouse assessed as psilocin AUC(0 to last) at 10 mg/kg, po measured upto 24 hrs by LC-MS analysis; format: ADME, organism-based; set-up: dose 10 mg/kg, time < 24 hrs, route po; conditions: in vivo
Mus musculus [22] = test: Psychedelic activity in mouse assessed as head-twitch response at 1 mg/kg, po measured upto 90 mins; format: functional, organism-based; outline: as §3
[23] = Drug metabolism in C57BL/6 mouse assessed as psilocin Cmax at 10 mg/kg, po measured upto 24 hrs by LC-MS analysis; format: ADME, organism-based; set-up: time < 24 hrs, dose 10 mg/kg, route po; conditions: in vivo
[24] = Anxiolytic activity in non-stressed mouse assessed as reduction in marble-burying behavior by measuring decrease in number of buried marbles at 1 mg/kg, po measured upto 7 days; format: toxicity, organism-based; conditions: in vivo, 168 h, time < 7 day; outline: as §4

| SMILES | Drug metabolism [1] | Drug metabolism [2] [µM] | Drug metabolism [3] | t1/2 [4] [min] | Drug metabolism [5] [µM] | Drug metabolism [6] [µM] | Drug metabolism [7] [µM] | Activity (Mus musculus [8]) | t1/2 [9] [min] | t1/2 [10] [min] | t1/2 [11] [min] | Drug metabolism [12] [µM] | t1/2 [13] [min] | Drug metabolism [14] | Activity (Mus musculus [16]) | other results |
| --- | --- | --- | --- | --- | --- | --- | --- | --- | --- | --- | --- | --- | --- | --- | --- | --- |
| CCCC(=O)OCOc1cccc2[nH]cc(CCN(C)C)c12 | Metabolite_Notdetected | 0.043 | Dose-Dependent Effect | 74 | 0.018 | 0 | 0.073 | inactive | 4 | 2 | 241 | 0.012 | 3 | – | – | – |
| CN(C)CCc1c[nH]c2cccc(OC(=O)c3c(F)c(F)c(F)c(F)c3F)c12 | Metabolite_Notdetected | 0.786 | Dose-Dependent Effect | 32 | 0.533 | 0.45 | 2.554 | Active | 1 | 0.7 | 56 | 1.244 | 1 | – | – | – |
| CCCCC(=O)OCOc1cccc2[nH]cc(CCN(C)C)c12 | Metabolite_Notdetected | 0.081 | Dose-Dependent Effect | 112 | 0.055 | 0 | 0.132 | – | 5 | 3 | 39 | 0.07 | 4 | Metabolite_Detected | – | – |
| CN(C)CCc1c[nH]c2cccc(OC(=O)SCc3ccccc3)c12 | Metabolite_Notdetected | 0.156 | Dose-Dependent Effect | 71 | 0 | 0.385 | 2.105 | Active | – | 14 | 50 | 1.233 | – | Metabolite_Detected | Active | Activity (Mus musculus [15]): Active; half-life at 2.5 µM ([9]; liver S9 fraction): 5 min; half-life at 2.5 µM ([13]; liver microsomes): 6 min |
| COc1ccc(C(=O)Oc2cccc3[nH]cc(CCN(C)C)c23)cc1 | Metabolite_Notdetected | 0.041 | Dose-Dependent Effect | 315 | 0.114 | 1.097 | 2.718 | Active | 21 | 1 | 132 | 1.95 | 17 | Metabolite_Detected | Active | Activity (Mus musculus [15]): Active |
| CN(C)CCc1c[nH]c2cccc(OC(=O)OCC3CC3)c12 | – | 0.157 | Dose-Dependent Effect | 271 | 0.224 | 0.361 | 1.929 | inactive | 9 | 3 | 327 | 1.177 | 4 | Metabolite_Detected | – | Drug metabolism [17]: Metabolite_Detected |
| CN(C)CCc1c[nH]c2cccc(OC(=O)OCc3ccccc3)c12 | – | 0.038 | Dose-Dependent Effect | 211 | 0.044 | 0 | 0.114 | – | – | – | 529 | 0.084 | 113 | Metabolite_Detected | – | Drug metabolism [17]: Metabolite_Detected |
| CN(C)CCc1c[nH]c2cccc(OC(=O)CC3CC3)c12 | Metabolite_Notdetected | 0.927 | Dose-Dependent Effect | 62 | 1.384 | 0.778 | 1.89 | Active | 3 | 1 | 104 | 1.343 | 1 | Metabolite_Detected | Active | – |
| CN(C)CCc1c[nH]c2cccc(OP(=O)(O)O)c12 [PSILOCYBIN] | Metabolite_Notdetected | 0.172 | Dose-Dependent Effect | 195 | 0.621 | 0 | 0 | – | – | – | – | 0 | – | – | – | Activity (Mus musculus [18]): Active; AUClast [19]: 84.4 ng·h/mL; Cmax [20]: 52.9 ng/mL; AUClast [21]: 397.3 ng·h/mL; Activity (Mus musculus [22]): Active; Cmax [23]: 243 ng/mL; Activity [24]: Non-Toxic |
